Here are results for three molecules from PMC3780561 (Molecular cancer therapeutics, 2013).

Like-named read-outs stand apart in the source and are kept apart here. Some results are limits rather than exact numbers.

The subject of the experiment is NSCLC cell lines (A549, H23 and H358). Kind of experiment: Cell viability, modified MTT assay, 24 h. Format: cell-based, human. Particulars: read-out: 24 h-IC50. Put shortly: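 ATCC-sourced A549 (p53 wild-type), H23 (p53-mutant) and H358 (p53-null) cells were grown per ATCC. Viability after 24 h exposure to test compound or sulindac metabolites was measured by modified MTT assay. 24-h IC50 was derived from viability curves.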

Consider `CSc1ccc(/C=C2/C(C)=C(CC(=O)O)c3cc(F)ccc32)cc1` [sulindac sulfide], for which the half-maximal inhibitory concentration (IC50) (Homo sapiens, 24 h) lay in the range of 159 to 222 µM.

`CC1=C(CC(=O)O)c2cc(F)ccc2/C1=C\c1ccc(S(C)(=O)=O)cc1` [sulindac sulfone]: the half-inhibitory concentration (IC50) (range among A549, H23 and H358 cells) is 566 to 1900 µM.

On to `CC1=C(CC(=O)O)c2cc(F)ccc2/C1=C\c1ccc([S+](C)[O-])cc1` (stereo not drawn) [sulindac], for which the half-inhibitory concentration (IC50) (Homo sapiens, 24 h) is > 1000 µM.
